In ChEMBL document CHEMBL1125217, “2-Pyridinone derivatives: a new class of nonnucleoside, HIV-1-specific reverse transcriptase inhibitors” (J Med Chem, 1991):

What was measured:
[1] = molecular target: Human immunodeficiency virus type 1 reverse transcriptase (Human immunodeficiency virus 1, UniProt Q72547); test: Inhibitory activity against HIV-1 reverse transcriptase (RT)
[2] = tested on: H9; test: Concentration which inhibited >95% spread of HIV-1 strain IIIb infection in susceptible H-9 cell culture; format: functional; conditions: Homo sapiens, read-out: CIC95
How it was run: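 H9 human T-lymphoid cells in RPMI 1640 with 10% heat-inactivated FBS were pre-incubated one day with serial 2-fold inhibitor dilutions, then infected with HIV-1 IIIb at low multiplicity (<0.001). Inhibitor was kept present for 13-14 days. Spread was measured by p24 core antigen ELISA of supernatants. CIC95 is the concentration blocking >95% of spread.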

[3] = tested on: MT4; test: Concentration which inhibited >95% spread of HIV-1 strain IIIb infection in susceptible MT-4 cell culture; format: functional; conditions: Homo sapiens, read-out: CIC95
How it was run: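 MT-4 human T-lymphoid cells in RPMI 1640 with 10% heat-inactivated FBS were infected en masse with HIV-1 IIIb (multiplicity 0.01) for 24 h. They were then washed and plated with serial 2-fold inhibitor dilutions for 3 more days. Spread was measured by p24 core antigen ELISA. CIC95 is the concentration blocking >95% of spread.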

Compound	IC50 [1] [nM]	IC95 [2] [nM]	IC95 [3] [nM]
CCc1cc(NCc2cc3ccccc3o2)c(O)nc1C	235		
CCc1cc(NCc2ccc3ccccc3c2)c(=O)[nH]c1C	440		
CCc1cc(CCc2nc3c(C)ccc(C)c3o2)c(=O)[nH]c1C	23		
CCc1cc(NCc2nc3c(C)ccc(C)c3o2)c(O)nc1C	20	150	50
CCc1cc(NCc2nc3ccccc3o2)c(O)nc1C	210		
CCc1cc(NCc2nc3ccccc3s2)c(O)nc1C	350		
CC(C)=CCN1Cc2cccc3[nH]c(=S)n(c23)C[C@@H]1C			200
CCc1cc(CCN2C(=O)c3ccccc3C2=O)c(O)nc1C	3700	40000	
CCc1cc(CCc2nc3ccccc3o2)c(O)nc1C	22	200	100
CCc1cc(CCc2nc3ccccc3s2)c(O)nc1C	370		
CCc1cc(CCc2cc3ccccc3o2)c(O)nc1C	77		
CCc1cc(NCc2nc3ccccc3[nH]2)c(O)nc1C	6400		
CCc1cc(NCc2nc3c(C)cccc3o2)c(O)nc1C	125		
CCc1cc(CCc2nc3c(Cl)ccc(Cl)c3o2)c(O)nc1C	9.6		100
CCc1cc(NCc2nc3cccc(C)c3o2)c(O)nc1C	55		
CCc1cc(NCc2nc3c(Cl)ccc(Cl)c3o2)c(O)nc1C [L-697661]	19	100	50
Cc1ccnc2c1NC(=O)c1cccnc1N2C1CC1 [NEVIRAPINE]			100
